Source: ChEMBL document CHEMBL1128497, “Synthesis and in vitro and in vivo antitumor activity of a series of trans platinum antitumor complexes” (J Med Chem, 1995)
“And” between values parts separate entries of the source, which are not always exact repeats. Identical values can stand only once.

Experiments:
SK-OV-3 = test: In vitro antitumor activity against SK-OV-3 cell line.; assay type: functional, cell-based, Homo sapiens
Method in brief: (§1)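 Human ovarian carcinoma monolayers were grown in DMEM with 10% FCS, insulin and hydrocortisone under 10% CO2. Cells were seeded at 5 × 10^3–1 × 10^4 per well and left to attach overnight. Drugs were freshly dissolved in 0.9% saline (1 mM or 500 μM stocks) and added to quadruplicate wells for 96 h. Cell mass was read by SRB staining. IC50 values are means of at least two experiments.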

CH1 [1] = test: In vitro antitumor activity against CH1cisR cell line.; assay type: functional, cell-based, Homo sapiens; method in brief: as §1
A2780 [2] = test: In vitro antitumor activity against A2780 cell line.; assay type: functional, cell-based, Homo sapiens; method in brief: as §1
CH1 [3] = test: In vitro antitumor activity against CH1 cell line.; assay type: functional, cell-based, Homo sapiens; method in brief: as §1
A2780 [4] = test: In vitro antitumor activity against A2780cisR cell line.; assay type: functional, cell-based, Homo sapiens; method in brief: as §1
41M [5] = test: In vitro antitumor activity against 41McisR cell line.; assay type: functional, cell-based, Homo sapiens; method in brief: as §1
41M [6] = test: In vitro antitumor activity against 41M cell line.; assay type: functional, cell-based, Homo sapiens; method in brief: as §1
[7] = In vivo antitumor activity by i.p. administration against murine ADJ/PC6 (sc) plasmacytoma.; assay type: ADME, organism-based; conditions: mouse, ip
A2780 [8] = test: Resistant factor determined between IC50 of resistant line to that of parental A2780 cell line; assay type: functional, cell-based; conditions: Homo sapiens
Method in brief: (§2)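 Resistance factor is the IC50 in the cisplatin-resistant subline divided by the IC50 in its parent line. IC50s came from a 96 h SRB cytotoxicity assay run in quadruplicate wells.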

41M [9] = test: Resistant factor was determined between IC50 of cisplatin-resistant human tumor cell lines to that of […] cell line; assay type: functional, cell-based; method in brief: as §2
CH1 [10] = test: Resistant factor, determined between IC50 of resistant line to that of CHcisR cell line; assay type: functional, cell-based; conditions: Homo sapiens; CH1cisR; method in brief: as §2

Substance | IC50 (SK-OV-3) | IC50 (CH1 [1]) | IC50 (A2780 [2]) | IC50 (CH1 [3]) | IC50 (A2780 [4]) | IC50 (41M [5]) | IC50 (41M [6]) | LD50 [7] | RF (A2780 [8]) | RF (41M [9]) | RF (CH1 [10])
trans-a-Ammine-b,d-dichloro-c,e-dihydroxo-f-(quinuclidine)-platinium (IV) [listing 1 of 2 here] | 27 µM | 14.3 µM | 3.2 µM | 10.2 µM | 16 µM | 9.5 µM | 14.4 µM | – | – | – | –
trans-a-ammine-b,d-dichloro-f-(2-propylamine)-c,e-dihydroxoplatinium (IV) | 9.2 µM and 30.5 µM | 5.5 µM and 4.9 µM | 0.54 µM and 0.99 µM | 2.4 µM and 1.4 µM | 4.7 µM and 7.2 µM | 4.6 µM and 9.2 µM | 3.2 µM and 3.9 µM | 18 mg/kg and 35 mg/kg | – | – | –
trans-Amminetetrachloro(pyridine)-platinium (IV) | – | – | – | – | – | – | – | – | 1.7 | 0.8 | 1
trans-Amminetetrachloro(cyclohexylamine)-platinium (IV) [listing 1 of 2 here] | 9.3 µM | 4.7 µM | 1.5 µM | 3.9 µM | 5.3 µM | 4.1 µM | 3.1 µM | – | – | – | –
Trans-Amminedichloro hexylamine platinium (II) [listing 1 of 2 here] | – | – | – | – | – | – | – | – | 2.1 | 0.9 | 1.1
trans-a-Ammine-b,d-dichloro-c,e-dihydroxy-f-(diethylamine)-platinium (IV) [listing 1 of 2 here] | 12.1 µM | 4.5 µM | 1.9 µM | 3.3 µM | 11.6 µM | 0.76 µM | 1.8 µM | – | – | – | –
trans-Amminedibromo (cyclohexylamine)-platinium (II) [listing 1 of 2 here] | 11.5 µM | 5 µM | 1.9 µM | 4 µM | 5.4 µM | 3.2 µM | 4 µM | – | – | – | –
Trans-Amminedichloro(diethylamine)platinium (II) | > 50 µM | > 50 µM | > 50 µM | > 50 µM | > 50 µM | > 50 µM | > 50 µM | – | – | – | –
trans-a-Ammine-b,d-dichloro-c,e-dihydroxo-f-(quinuclidine)-platinium (IV) [listing 2 of 2 here] | – | – | – | – | – | – | – | – | 5 | 0.7 | 1.4
trans-Amminedichloro(N-methylcyclohexylamine)-platinium (II) [listing 1 of 2 here] | – | – | – | – | – | – | – | – | 7.8 | 0.6 | 2.8
trans-Amminedichloro(quinuclidine)platinium (II) | > 50 µM | > 50 µM | 26 µM | > 50 µM | > 50 µM | > 50 µM | > 50 µM | – | – | – | –
trans-Amminetetrachloro(cyclohexylamine)-platinium (IV) [listing 2 of 2 here] | – | – | – | – | – | – | – | – | 3.4 | 1.3 | 1.2
trans-a-ammine-b,d-dichloro-f-(cyclohexylamine)-c,e-dihydroxoplatinium (IV) | 6 µM and 16.6 µM | 2.1 µM and 2 µM | 0.42 µM and 0.8 µM | 1.1 µM and 0.57 µM | 3 µM and 1.9 µM | 1.4 µM and 3.2 µM | 1.3 µM and 3.5 µM | – | – | – | –
trans-a-Ammine-b,d-dichloro-c,e-dihydroxo-f-(N-methylcyclohexylamine)-platinium (IV) | 6.9 µM | 2.9 µM | 1.3 µM | 1.3 µM | 5 µM | 1.6 µM | 2.3 µM | 29 mg/kg | – | – | –
trans-Amminedibromo (cyclohexylamine)-platinium (II) [listing 2 of 2 here] | – | – | – | – | – | – | – | – | 2.8 | 0.8 | 1.2
Trans-Amminedichloro hexylamine platinium (II) [listing 2 of 2 here] | 7.1 µM | 4.4 µM | 2.3 µM | 4 µM | 4.8 µM | 4.1 µM | 4.5 µM | – | – | – | –

Substance | IC50 (SK-OV-3) | IC50 (CH1 [1]) | IC50 (A2780 [2]) | IC50 (CH1 [3]) | IC50 (A2780 [4]) | IC50 (41M [5]) | IC50 (41M [6]) | LD50 [7] | RF (A2780 [8]) | RF (41M [9]) | RF (CH1 [10])
AMMONIO(DICHLORO)PLATINUM(CYCLOHEXYL)AMMONIUM | 2.1 µM and 7.2 µM | 0.38 µM and 3.3 µM | – | – | – | 0.28 µM and 1.5 µM | 0.26 µM and 1.7 µM | 17.5 mg/kg and 35 mg/kg | – | – | –
trans-a-Ammine-b,d-dichloro-c,e-dihydrooxy-f-(Morphiline)-platinium (IV) | 47 µM | 28.3 µM | 10.9 µM | 17.3 µM | 47 µM | 54 µM | 26 µM | 82 mg/kg | – | – | –
trans-a-Ammine-b,d-dichloro-c,e-dihydroxy-f-(benzylamine)-platinium (IV) | 8.2 µM | 1.9 µM | 1.1 µM | 1.1 µM | 4.2 µM | 1.3 µM | 1.3 µM | 71 mg/kg | – | – | –
Trans-Amminedichloro(cycloheptylamine)platinium (II) [listing 1 of 2 here] | – | – | – | – | – | – | – | – | 3.4 | 0.7 | 1.1
trans-a-ammine-b,d-dichloro-f-(cyclohexylamine)-c,e-bis-(ethylcarbamato)platinium (IV) | 19 µM | 5.6 µM | 3.2 µM | 4.6 µM | 10.6 µM | 4.3 µM | 6.2 µM | – | – | – | –
trans-(1-Aminoadamantane)Amminedichloro-platinium (II) [listing 1 of 2 here] | 1.5 µM | 0.43 µM | 0.4 µM | 0.21 µM | 1.4 µM | 1.2 µM | 0.49 µM | – | – | – | –
trans-Amminedichloro(N-methylcyclohexylamine)-platinium (II) [listing 2 of 2 here] | 3.9 µM | 1.1 µM | 0.46 µM | 0.38 µM | 3.6 µM | 0.48 µM | 0.78 µM | 71 mg/kg | – | – | –
trans-Amminetetrachloro(quinuclidine)-platinium (IV) | 29 µM | 15.5 µM | 14 µM | 15.5 µM | 16 µM | 16 µM | 16.5 µM | – | – | – | –
trans-a,f-Dichloro-b,d-bis(cyclohexylamine)-c,e-dihydroxo-platinium (IV) | 2.5 µM | 0.6 µM | 0.8 µM | 0.55 µM | 3.2 µM | 1.2 µM | 0.8 µM | – | – | – | –
trans-a-Ammine-b,d-dichloro-c,e-dihydroxy-f-(diethylamine)-platinium (IV) [listing 2 of 2 here] | – | – | – | – | – | – | – | – | 6.2 | 0.4 | 1.4
trans-a-Ammine-b,d-dichloro-c,e-dihydrooxy-f-(ethylamine)-platinium (IV) [listing 1 of 2 here] | – | – | – | – | – | – | – | – | 5.9 | 1.4 | 1.4
trans-(1-Aminoadamantane)Amminedichloro-platinium (II) [listing 2 of 2 here] | – | – | – | – | – | – | – | – | 3.6 | 2.4 | 2
AMMONIO(DICHLORO)[DI(METHYLCARBONYLOXY)]PLATINUM(CYCLOHEXYL)AMMONIUM | – | – | – | – | – | – | – | – | 10 | 0.9 | 1.4
trans-a-Ammine-b,d-dichloro-c,e-dihydrooxy-f-(ethylamine)-platinium (IV) [listing 2 of 2 here] | 45 µM | 14 µM | 4.5 µM | 10.3 µM | 26.5 µM | 13.3 µM | 9.4 µM | – | – | – | –
Trans-Amminedichloro(cycloheptylamine)platinium (II) [listing 2 of 2 here] | 10 µM | 4.7 µM | 1.3 µM | 4.3 µM | 4.6 µM | 1.7 µM | 2.4 µM | – | – | – | –
